Assays:
Format in all cases: functional
[1] = test system: VCaP; assay: Antiproliferative activity against human VCaP cells assessed as reduction in cell growth incubated for 96 hrs by propidium iodide based 2D monolayer assay
How it was run: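 VCaP cells in RPMI 1640 with 10% FCS at 37 °C, 5% CO2, seeded 4,000–20,000 cells/well and left 24 h before dosing. Compounds from DMSO stocks were diluted in half-log steps in medium, 10 concentrations 0.0032–100 μM, triplicate wells, max 0.3% DMSO. After 96 h, cells were washed, stained with 7 μg/ml propidium iodide plus 0.1% Triton X-100 for 1–2 h at room temperature, and fluorescence read at ex 530/em 620 nm.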

[2] = test system: LNCaP; assay: Antiproliferative activity against human LNCAP cells assessed as reduction in cell growth incubated for 96 hrs by propidium iodide based 2D monolayer assay
How it was run: (§1)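 After 24 h recovery, compound in medium or medium alone (control wells) was added at 10 half-log concentrations from 0.0032 to 100 µM, in triplicate, with at most 0.3% DMSO. After 96 h, wells were PBS-washed, stained with 7 µg/ml PI and 0.1% Triton X-100, and fluorescence read at 530/620 nm. IC50 came from a 4-parameter fit, geometric mean.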

[3] = test system: CWR22R; assay: Antiproliferative activity against human 22Rv1 cells assessed as reduction in cell growth incubated for 96 hrs by propidium iodide based 2D monolayer assay; conditions: for IC50: 22Rv1, 96 h; how it was run: as §1
[4] = test system: DU-145; assay: Antiproliferative activity against human DU145 cells assessed as reduction in cell growth incubated for 96 hrs by propidium iodide based 2D monolayer assay; conditions: for IC50: DU-145, 96 h; how it was run: as §1

SMILES	IC50 [1]	IC50 [2]	IC50 [3]	IC50 [4]	Activity [1]	Activity [2]	Activity [3]	Activity [4]
CC(O)(CSc1cccc(C(F)(F)F)c1)C(=O)Nc1ccc(S(F)(F)(F)(F)F)cc1 (racemic)	18.8 µM	18.3 µM	23.4 µM	26.2 µM	–	–	–	–
CC(O)(COc1ccc(C#N)cc1C(F)(F)F)C(=O)Nc1cccc(S(F)(F)(F)(F)F)c1 (racemic)	30.6 µM	16.4 µM	18.3 µM	22.8 µM	–	–	–	–
CC(O)(CS(=O)(=O)c1cccc(S(F)(F)(F)(F)F)c1)C(=O)Nc1ccc(S(F)(F)(F)(F)F)cc1 (racemic)	24.8 µM	31.3 µM	39.9 µM	34 µM	–	–	–	–
CC(O)(COc1ccc(C#N)c(F)c1)C(=O)Nc1ccc(S(F)(F)(F)(F)F)cc1 (racemic)	100 µM	100 µM	24.3 µM	30.4 µM	–	–	–	–
CC(O)(CSc1ccccc1OC(F)(F)F)C(=O)Nc1cccc(S(F)(F)(F)(F)F)c1 (racemic)	12.6 µM	10 µM	13.9 µM	17.5 µM	–	–	–	–
CC1(C)C(=O)N(c2cccc(S(F)(F)(F)(F)F)c2)C(=S)N1c1ccc(C(F)(F)F)cc1	54.2 µM	5.2 µM	22.4 µM	39.8 µM	–	–	–	–
CC(O)(COc1cccc(C(F)(F)C(F)(F)F)c1)C(=O)Nc1cc(C(F)(F)F)cc(C(F)(F)F)c1 (racemic)	9.5 µM	4.4 µM	4.1 µM	8.5 µM	–	–	–	–
CC(O)(COc1ccc(C#N)cc1C(F)(F)F)C(=O)Nc1ccc(S(F)(F)(F)(F)F)cc1 (racemic)	100 µM	100 µM	13.8 µM	21.2 µM	–	–	–	–
CC(O)(CS(=O)(=O)c1ccc(S(F)(F)(F)(F)F)cc1)C(=O)Nc1ccc([N+](=O)[O-])c(C(F)(F)F)c1 (racemic)	19.2 µM	10 µM	14.7 µM	17.7 µM	–	–	–	–
CC(O)(COc1ccc(S(F)(F)(F)(F)F)cc1)C(=O)Nc1cccc(S(F)(F)(F)(F)F)c1 (racemic)	8 µM	8 µM	10.2 µM	12.8 µM	–	–	–	–
CC(O)(COc1ccc(S(F)(F)(F)(F)F)cc1)C(=O)Nc1ccc([N+](=O)[O-])cc1C(F)(F)F (racemic)	26.1 µM	14.8 µM	17.1 µM	15.4 µM	–	–	–	–
CC(O)(CSc1ccccc1OC(F)(F)F)C(=O)Nc1ccc(S(F)(F)(F)(F)F)cc1 (racemic)	10.1 µM	10.6 µM	15 µM	29 µM	–	–	–	–
CC(O)(CS(=O)(=O)c1ccc(F)cc1)C(=O)Nc1ccc(C#N)c(C(F)(F)F)c1 (racemic) [BICALUTAMIDE]	–	–	–	–	Dose-dependent effect	Dose-dependent effect	Dose-dependent effect	Dose-dependent effect
CC(O)(COc1ccc(S(F)(F)(F)(F)F)cc1)C(=O)Nc1ccc(C(F)(F)F)cc1 (racemic)	14.7 µM	11.7 µM	12.9 µM	27.4 µM	–	–	–	–
CC(O)(COc1cccc(S(F)(F)(F)(F)F)c1)C(=O)Nc1ccc(C(F)(F)F)cc1 (racemic)	23.8 µM	12.8 µM	15.8 µM	21 µM	–	–	–	–
CC(O)(CS(=O)(=O)c1cccc(S(F)(F)(F)(F)F)c1)C(=O)Nc1ccc([N+](=O)[O-])cc1C(F)(F)F (racemic)	100 µM	6.5 µM	100 µM	100 µM	–	–	–	–
CC(O)(CSc1cccc(S(F)(F)(F)(F)F)c1)C(=O)Nc1ccc([N+](=O)[O-])c(C(F)(F)F)c1 (racemic)	9.8 µM	8.6 µM	8.8 µM	13.9 µM	–	–	–	–
CC(O)(COc1cccc(C(F)(F)F)c1)C(=O)Nc1ccc(S(F)(F)(F)(F)F)cc1 (racemic)	24.7 µM	24.7 µM	14.6 µM	21.9 µM	–	–	–	–

SMILES	IC50 [1]	IC50 [2]	IC50 [3]	IC50 [4]	Activity [1]	Activity [2]	Activity [3]	Activity [4]
CC(O)(CSc1ccc(S(F)(F)(F)(F)F)cc1)C(=O)Nc1ccc(C#N)cc1C(F)(F)F (racemic)	20.5 µM	15.1 µM	13.2 µM	17.7 µM	–	–	–	–
CC(O)(CS(=O)(=O)c1cc(C(F)(F)F)cc(C(F)(F)F)c1)C(=O)Nc1cccc(S(F)(F)(F)(F)F)c1 (racemic)	10.4 µM	9.7 µM	9.3 µM	13.7 µM	–	–	–	–
CC(O)(CSc1ccc(C(F)(F)F)cn1)C(=O)Nc1ccc(S(F)(F)(F)(F)F)cc1 (racemic)	19 µM	12.3 µM	20 µM	30.7 µM	–	–	–	–
CC(O)(COc1cccc(S(F)(F)(F)(F)F)c1)C(=O)Nc1ccc(S(F)(F)(F)(F)F)cc1 (racemic)	11.4 µM	12 µM	17.6 µM	29.6 µM	–	–	–	–
CC1(C)C(=O)N(c2ccc([N+](=O)[O-])cc2C(F)(F)F)C(=S)N1c1ccc(S(F)(F)(F)(F)F)cc1	100 µM	100 µM	100 µM	100 µM	–	–	–	–
CC(O)(COc1cccc(S(F)(F)(F)(F)F)c1)C(=O)Nc1ccc(C#N)c(C(F)(F)F)c1 (racemic)	8 µM	9.8 µM	10.7 µM	16 µM	–	–	–	–
CC(O)(COc1ccc(OC(F)(F)F)cc1)C(=O)Nc1cccc(S(F)(F)(F)(F)F)c1 (racemic)	20.2 µM	12.7 µM	12.9 µM	19.1 µM	–	–	–	–
CC(O)(CS(=O)(=O)c1ccccc1C(F)(F)F)C(=O)Nc1ccc(S(F)(F)(F)(F)F)cc1 (racemic)	23.8 µM	10.8 µM	17.4 µM	29.4 µM	–	–	–	–
CC(O)(CSc1ccc(S(F)(F)(F)(F)F)cc1)C(=O)Nc1ccc([N+](=O)[O-])c(C(F)(F)F)c1 (racemic)	10.1 µM	8.7 µM	9.2 µM	13.9 µM	–	–	–	–
CC(O)(CS(=O)(=O)c1ccc(S(F)(F)(F)(F)F)cc1)C(=O)Nc1ccc([N+](=O)[O-])cc1C(F)(F)F (racemic)	28.6 µM	12.5 µM	18.7 µM	17.7 µM	–	–	–	–
CC(O)(CS(=O)(=O)c1cccc(OC(F)(F)F)c1)C(=O)Nc1ccc(S(F)(F)(F)(F)F)cc1 (racemic)	23.7 µM	21.7 µM	22.4 µM	26.5 µM	–	–	–	–
CC(O)(COc1cccc(S(F)(F)(F)(F)F)c1)C(=O)Nc1ccc(C#N)cc1C(F)(F)F (racemic)	10.3 µM	9.9 µM	11.6 µM	16.3 µM	–	–	–	–
CC(O)(COc1ccc(OC(F)(F)F)cc1)C(=O)Nc1ccc(S(F)(F)(F)(F)F)cc1 (racemic)	12.8 µM	18.6 µM	27.9 µM	24.8 µM	–	–	–	–
CC(O)(CSc1cccc(OC(F)(F)F)c1)C(=O)Nc1cccc(S(F)(F)(F)(F)F)c1 (racemic)	17.5 µM	10.9 µM	18.7 µM	25 µM	–	–	–	–
CC(O)(CS(=O)(=O)c1ccccc1C(F)(F)F)C(=O)Nc1cccc(S(F)(F)(F)(F)F)c1 (racemic)	40.8 µM	24.9 µM	27.7 µM	27.3 µM	–	–	–	–
CC(O)(COc1cccc(C(F)(F)F)c1)C(=O)Nc1cccc(S(F)(F)(F)(F)F)c1 (racemic)	22.5 µM	28.8 µM	28.9 µM	31.7 µM	–	–	–	–
CC(O)(COc1ccc(C(F)(F)F)cc1)C(=O)Nc1cccc(S(F)(F)(F)(F)F)c1 (racemic)	13.3 µM	9.6 µM	3.6 µM	13.6 µM	–	–	–	–

Reference: ChEMBL document CHEMBL4364301 (Eur J Med Chem, 2019)
